# Screening data from PubChem.
# Rows were chosen to be rich in hits. Some 2.1% of all compounds tested hit in one or more screens of this group.
# MIN6 prolif-1: inducers of beta-cell replication in MIN6 cells. MIN6 cells proliferation, ATPlite luminescence, 48 h; cells starved in 0.2% serum; 100% = growth in 10% serum. proliferation, % at 10 µM. 0.29% of 330,000 active;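 active means compounds whose signal lies at least 3.5 SD above the mean of all wells on their plate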;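 further: 0% = DMSO-treated cells in low-serum medium and 100% = 10% serum control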
# UCH37 inh: inhibitors of human deubiquitinating enzyme UCH37; Q9Y5K5; purified proteasome/UCH37, Ub-AMC cleavage fluorescence; inhibition, % (concentration not given with the values); 0.33% of 330,000 active; AID 588478;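 active means mean inhibition over replicate wells above about 20%, limit read from the data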;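 further: 0% = compound-free wells with enzyme and 100% = wells lacking proteasome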
# Target sequence (Q9Y5K5 whole entry, looked up): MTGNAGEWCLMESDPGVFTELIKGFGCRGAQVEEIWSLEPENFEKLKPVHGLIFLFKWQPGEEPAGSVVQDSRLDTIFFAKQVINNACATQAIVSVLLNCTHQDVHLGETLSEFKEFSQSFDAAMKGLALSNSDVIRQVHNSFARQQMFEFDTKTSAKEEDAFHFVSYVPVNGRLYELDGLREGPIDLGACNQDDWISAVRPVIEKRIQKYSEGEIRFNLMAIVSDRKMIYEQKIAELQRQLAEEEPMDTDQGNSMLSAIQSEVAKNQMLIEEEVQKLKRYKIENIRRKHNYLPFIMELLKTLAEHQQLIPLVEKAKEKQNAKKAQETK
#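 system = Proteasome-associated human UCH37 deubiquitinase | amount = 0.15 nM proteasome as dispensed | medium = pH 7.4 Tris-HCl (50 mM) with ovalbumin, ATP-MgCl2, DTT | incubation = 30 min preincubation with enzyme, 25 min cleavage at room temperature | detection = AMC fluorescence 355/460 nm | read-out basis = percent inhibition | controls = no-proteasome and no-compound wells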
# CRFBP-R2 block: antagonists of CRF-binding protein/CRF-R2 receptor complex; HEK293 CRF-R2/CRF-BP, CRF-induced calcium fluorescence; 0.59% of 350,000 active; inhibition, % at 11.8 µM; AID 588475;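 active means inhibition of the ligand-induced calcium signal above about 50% at the single tested concentration, limit read from the data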
# CRFBP-R2 agonist: CRF-BP/CRF-R2 complex agonism. HEK293 CRF-R2/CRF-BP, calcium dye fluorescence (FLIPR); percent of saturating CRF peptide response. activation, % at 13.2 µM. 0.46% of 350,000 active. AID 588473;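 active means activation of at least 50%, plus an integration ratio under a set limit after plate pattern correction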;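 further: plate controls were neutral control wells without compound for no effect and CRF at EC100 for full effect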
# Cardio protect: protects H9c2 cardiomyocytes from peroxide injury; 0.63% of 360,000 active; H2O2 injury protection, ATPLite, 2 h; protection from H2O2 cell death, % at 20 µM; AID 588492;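 active means compounds giving at least 50% protection of heart cells from peroxide-induced death in the single-dose screen, raw or plate-pattern-corrected value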;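 further: 0% = DMSO wells with peroxide and 100% = DMSO wells without peroxide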
# hiPSC survival: increases survival of single human iPS cells. hiPSC single-cell survival, ATPlite luminescence; 100% = ROCK inhibitor wells, 0% = DMSO. survival enhancement, % at 20 µM. 0.044% of 360,000 active; in the data active means survival enhancement above about 18%;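 further: cells exposed to compounds for 16 hours before the ATP read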
# MIN6 prolif-2: MIN6 beta-cell replication induction, confirmed. proliferation increase, % at 50 µM. MIN6 beta-cell proliferation, ATPlite luminescence, 48 h; cells kept in 0.2% serum; scaled between 0.2% and 10% serum. 920 tested, under 10 active. shares compounds with MIN6 prolif-1. AID 463095;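 active means proliferation increase above 40% at any of the four tested concentrations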
# * marks the source's active call; other numbers are inactive results; nt = no result given.
SMILES,MIN6 prolif-1,UCH37 inh,CRFBP-R2 block,CRFBP-R2 agonist,Cardio protect,hiPSC survival,MIN6 prolif-2
COc1ccccc1NC(=O)CC1S/C(=N/N=C(C)C2CCCCC2)NC1=O (stereo not drawn),nt,-1,nt,nt,nt,nt,nt
CC(=O)Nc1ccc(Oc2cnccn2)cc1,0.0*,2,23,-2,3,-1,2
CC(C)OP(=O)(c1ccc(N(C)C)cc1)C(O)c1ccc(Br)cc1 (stereo not drawn),9.0*,2,0,0,-4,0,-1
Fc1ccccc1NC(=S)N1CCN(Cc2ccc3c(c2)OCO3)CC1,7.4*,2,6,-1,-7,-1,-2
CCN(CC)c1nc(C)nc2c1sc(=S)n2C,8.0*,nt,11,-6,-2,0,-6
COc1ccccc1NC(=O)C1CCCN(c2nc(C)cc(C)n2)C1 (stereo not drawn),7.5*,-3,9,0,2,-2,3
COC(=S)NC(=NS(=O)(=O)c1ccc(Cl)cc1)c1ccccc1,nt,1,nt,nt,nt,nt,nt
CC(=O)Nc1ccc(/C=N\NC(=O)CNS(=O)(=O)c2ccc([N+](=O)[O-])cc2)cc1,-2,nt,-9,-1,12,-1,nt
CC(=NNS(=O)(=O)c1ccc(C)cc1)c1ccc(C)s1,nt,0,nt,nt,nt,nt,nt
O=C(NN=Cc1ccc2c(c1)OCO2)C(=O)Nc1ccc2ccccc2c1,nt,0,nt,nt,nt,nt,nt
COc1ccccc1/C=C\C(=O)NCC(=O)NN=C(C)c1cccc([N+](=O)[O-])c1,nt,2,nt,nt,nt,nt,nt
Oc1ccc(C=Nc2ccc(N3CCOCC3)cc2)c(O)c1,-1,5,-9,8,13,2,nt
CCOC(=O)c1cnc(-n2nc(C)cc2C)nc1Oc1ccccc1F,7.8*,2,32,0,4,0,-6
CC(=O)C1=C(O)C(=O)N(Cc2ccccc2)C1c1ccc(N(C)C)cc1 (stereo not drawn),6.1*,4,5,0,-1,-1,0
O=C(Cn1cc(C=NO)c2ccccc21)N1CCOCC1,nt,3,nt,nt,nt,nt,nt
Cc1ccc(N(CC(=O)NC2CCCC2)C(=O)CCC(=O)Nc2nccs2)c(C)c1,21*,1,6,-1,7,0,-1
CCN(CC)C(=O)CN1C(=O)C2CC=C(Cl)CC2C1=O (stereo not drawn),6.9*,nt,-2,2,4,0,1
CC(=NNC(=S)NC1CCCCC1)c1ccc(O)cc1,nt,2,nt,nt,nt,nt,nt
CC(=NNc1ccc([N+](=O)[O-])cc1)c1ccc(C#N)cc1,nt,5,nt,nt,nt,nt,nt
CCn1c(Oc2ccc(F)cc2)nc2c1c(=O)n(C)c(=O)n2C,7.3*,nt,5,-1,-8,0,6
CN(C(=O)CN1CCCCCC1)c1c(N)n(Cc2ccccc2)c(=O)[nH]c1=O,12*,-1,-5,0,12,0,-4
O=C(Nc1ccccn1)C1CCN(S(=O)(=O)c2ccc3ccccc3c2)CC1,-1,2,59*,0,-3,0,nt
Cc1ccc(C=NNC(=O)c2ccc(-c3ccccc3)cc2)o1,nt,-16,nt,nt,nt,nt,nt
COc1cc(C=NNC(=O)Cc2nnc(N)s2)cc(OC)c1OC,nt,3,nt,nt,nt,nt,nt
CCC1CCCC1=NNC(=O)c1ccccc1Cl (stereo not drawn),nt,6,nt,nt,nt,nt,nt
Cc1ccccc1C(=O)NC(=S)NCC1CCCO1 (stereo not drawn),-2,1,-1,-2,6,5,nt
COc1ccc(C(=O)NN=Cc2ccc(N3CCOCC3)o2)cc1OC,nt,8,nt,nt,nt,nt,nt
CCN(CC)S(=O)(=O)c1ccc(OC(C)C)c(NC(=O)C2=COCCO2)c1,16*,nt,9,-1,-4,0,-6
CC(=O)NCCc1nc2cc(NC(=O)COc3ccc(C)cc3)ccc2n1C,9.2*,4,3,0,0,1,0
